Consider 17 compounds from ChEMBL document CHEMBL2417419, “Synthesis and quantitative structure-activity relationship of imidazotetrazine prodrugs with activity independent of O6-methylguanine-DNA-methyltransferase, DNA mismatch repair, and p53” (J Med Chem, 2013).

The subject of data set [1] is A2780. Description: Ratio of IC50 for human A2780 cells to IC50 for human A2780 cells in presence of MGMT inactivator PaTrin2. It is filed as functional.
The subject of data set [2] is A2058. Description: Chemosensitization of human A2058 cells after 5 days by MTT assay. It is filed as functional, cell-based. The conditions noted are these: A2058, 120 h, in the assay text read “Cyquant assay” for “MTT assay”. For orientation: Tetrazolium dyes change colour on reduction, which living cells bring about.
In data set [3] the test system is SNB-19. Description: Chemosensitization of MGMT-deficient human SNB19 cells after 5 days by MTT assay. The conditions noted are these: SNB-19, 120 h, in the assay text read “Cyquant assay” for “MTT assay”. It is filed as functional, cell-based.
Data set [4] concerns A2780/CP70. Description: (§1) Chemosensitization of MMR-deficient human A2780/CP70 cells after 5 days by MTT assay. It is filed as functional, cell-based.
For data set [5], the system named is A2780. Description: Ratio of IC50 for MMR-deficient human A2780/CP70 cells to IC50 for human A2780 cells in presence of MGMT inactivator PaTrin2. It is filed as functional.
Data set [6] has as its system A2058. Description: Ratio of temozolomide IC50 to compound IC50 for human A2058 cells. Type of data set: functional.
Data set [7] relates to A2780/CP70. As to the kind of experiment: (§2) Chemoseinsitizatioin of MMR-deficieint humain A2780/CP70 cells after 5 days by MTT assay in preseince of MGMT iinactivator PaTriin2. Type of data set: functional, cell-based. The conditions noted are these: Homo sapiens. The procedure, abridged: (§3)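 Cells plated at 1×10^3 per well and left overnight at 37 °C in 5% CO2 to adhere. Medium was then replaced with fresh medium holding compound (0 controls to 250 µM; DMSO stock, final DMSO <0.1% v/v) plus 10 µM PaTrin2 to inactivate MGMT. Survival was read by MTT after 5 days at 37 °C.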

Data set [8] concerns SNB-19. Description: Chemosensitization of human SNB19 cells expressing MGMT after 5 days by MTT assay. It is filed as functional, cell-based. The conditions noted are these: SNB-19, 120 h, in the assay text read “Cyquant assay” for “MTT assay”.
For data set [9], the system named is HCT-116. As to the kind of experiment: Chemosensitization of human HCT116 cells expressing p53 after 5 days by MTT assay. The note with it: HCT-116, 120 h. Type of data set: functional, cell-based. The procedure, abridged: (§4)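 Cells were seeded at 1×10^3 per well and incubated overnight (37 °C, 5% CO2) to attach, then given fresh medium with compound at 0 (control) to 250 µM. Compounds were dissolved in DMSO, final DMSO <0.1% v/v, with no PaTrin2. MTT survival was measured after 5 days at 37 °C. Isogenic HCT116 p53+/+ and p53−/− pair used.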

Data set [10] has as its system A2780. Description: Chemosensitization of human A2780 cells after 5 days by MTT assay. The note with it: A2780, 120 h. Type of data set: functional, cell-based.
Data set [11] relates to HCT-116. Description: Chemosensitization of p53-deficient human HCT116 cells after 5 days by MTT assay. Type of data set: functional, cell-based. The conditions noted are these: HCT-116, 120 h. The procedure, abridged:
as §4

Data set [12] deals with HCT-116. As to the kind of experiment: Ratio of IC50 for human HCT116 cells expressing p53 to IC50 for p53-deficient human HCT116 cells. Type of data set: functional.
Data set [13] is described as follows: as §1. Type of data set: functional, cell-based. The note with it: A2780/CP70, 120 h.
The nature of data set [14]: as §2. Type of data set: functional, cell-based. The conditions noted are these: Homo sapiens, A2780/CP70, 120 h. The procedure, abridged: as §3
A short description of data set [15]: Half life of the compound at pH 7.4. It is filed as physicochemical.
Data set [16] concerns A2780. Description: Chemosensitization of human A2780 cells after 5 days by MTT assay in presence of MGMT inactivator PaTrin2. It is filed as functional, cell-based. The conditions noted are these: A2780, 120 h. The procedure, abridged: as §3

The source made the active and inactive calls. No cut-off for these calls is given here.

The IC50 is the concentration that gives 50% inhibition. Take `COc1ccc(N(CCn2nnc3c(C(N)=O)ncn3c2=O)CCn2nnc3c(C(N)=O)ncn3c2=O)cc1`: the “Ratio IC50” value was found to be 0.5 in the data set on A2780 [1], 5 with A2780 [5], 10 in the data set with A2058 [6] and 0.8 in the data set with HCT-116 [12]. Further, the IC50 in the data set with A2058 [2] came out at 2.5 µM; in the data set on SNB-19 [3] it was 6.6 µM; with SNB-19 [8], 7 µM; in the data set with HCT-116 [9], 7.6 µM; with A2780 [10], 1 µM; in the data set on HCT-116 [11], 9.9 µM. Further, the result in the data set on A2780/CP70 [4] and in the data set on A2780/CP70 [7] was Active.

Take `COc1ccc(N(CCn2nnc3c(C(N)=O)ncn3c2=O)CCn2nnc3c(C(N)=O)ncn3c2=O)c([N+](=O)[O-])c1`: the “Ratio IC50” value in the data set with A2780 [1] is reported as 0.5; with A2780 [5], 5. The outcome in the data set with A2780/CP70 [4] and with A2780/CP70 [7] was Active. The IC50 with A2780 [10] worked out at 1 µM.

Consider `NC(=O)c1ncn2c(=O)n(CCN(CCn3nnc4c(C(N)=O)ncn4c3=O)c3ccc(F)cc3)nnc12`, for which the “Ratio IC50” value in the data set on A2780 [1] came out at 0.5; with A2780 [5] it was 5; in the data set with A2058 [6], 10; with HCT-116 [12], 1.6. Moreover, the IC50 is 5.5 µM in the data set on A2058 [2]; 11 µM with SNB-19 [3]; 12 µM in the data set on SNB-19 [8]; 28 µM in the data set with HCT-116 [9]; 1 µM with A2780 [10]; 17 µM with HCT-116 [11]. In addition, the result in the data set with A2780/CP70 [4] and in the data set with A2780/CP70 [7] was Active.

For the compound `NC(=O)c1ncn2c(=O)n(CCCl)nnc12` [MITOZOLOMIDE], the results for the IC50 in the data set on HCT-116 [9] and in the data set with HCT-116 [11] were 60 µM and 17.9 µM, respectively. In addition, in the data set with HCT-116 [12], the “Ratio IC50” value was found to be 3.4.

The term half-life denotes how long it takes for the measured level to halve. A high value points to slow loss. Turning to `Cn1nnc2c(C(N)=O)ncn2c1=O` [TEMOZOLOMIDE], the entries for the “Ratio IC50” value in the data set on A2780 [1] and with A2780 [5] were over 30 and over 27, respectively. Also, the half-inhibitory concentration (IC50) is 35.5 µM in the data set on A2058 [2]; 37 µM in the data set on SNB-19 [3]; over 250 µM in data set [13]; 231 µM in data set [14]; over 250 µM in the data set with SNB-19 [8]; over 250 µM with A2780 [10]. In addition, the IC50 in the data set with A2780 [16] is 8.5 µM. In data set [15], this compound showed a half-life of 1.24 h.

Consider `Cc1ccc(N(CCn2nnc3c(C(N)=O)ncn3c2=O)CCn2nnc3c(C(N)=O)ncn3c2=O)cc1`, for which the results for the “Ratio IC50” value with A2780 [1], with A2780 [5] and in the data set on HCT-116 [12] were 0.5, 5 and 1.4, respectively. For the same compound, the outcome in the data set with A2780/CP70 [4] and in the data set with A2780/CP70 [7] was Active. For the same compound, the values for the IC50 in the data set with HCT-116 [9], in the data set on A2780 [10] and in the data set on HCT-116 [11] were 6.2 µM, 1 µM and 4.4 µM, respectively.

For the compound `COc1ccc(N(C)CCn2nnc3c(C(N)=O)ncn3c2=O)c([N+](=O)[O-])c1`, the “Ratio IC50” value in the data set on A2780 [1] came out at 1.1; in the data set on A2780 [5] it was 2.8. For the same compound, the outcome with A2780/CP70 [4] and with A2780/CP70 [7] was Active. Moreover, the IC50 in the data set with A2780 [10] came out at 22 µM.

With `Cc1ccc(N(C)CCn2nnc3c(C(N)=O)ncn3c2=O)cc1[N+](=O)[O-]`, the figures for the “Ratio IC50” value in the data set on A2780 [1] and in the data set with A2780 [5] were 1.1 and 2.8, respectively. In addition, the outcome with A2780/CP70 [4] and in the data set on A2780/CP70 [7] was Active. The IC50 in the data set on A2780 [10] is 22 µM.

Consider `CN(CCn1nnc2c(C(N)=O)ncn2c1=O)c1ccc(Cl)cc1`, for which the “Ratio IC50” value is 1.1 with A2780 [1], 2.8 with A2780 [5] and 1.5 in the data set on HCT-116 [12]. Besides, the result in the data set on A2780/CP70 [4] and with A2780/CP70 [7] was Active. Besides, the IC50 stood at 55 µM with HCT-116 [9], 22 µM in the data set on A2780 [10] and 35.8 µM in the data set with HCT-116 [11].

Turning to `CN(CCn1nnc2c(C(N)=O)ncn2c1=O)c1ccc(F)cc1`, the “Ratio IC50” value turned out to be 1.1 in the data set on A2780 [1] and 2.8 in the data set on A2780 [5]. In addition, the result in the data set with A2780/CP70 [4] and in the data set with A2780/CP70 [7] was Active. Also, the IC50 with A2780 [10] is 22 µM.

In the case of `CC(C)(C)OC(=O)N(CCn1nnc2c(C(N)=O)ncn2c1=O)c1ccc(Cl)cc1`, the “Ratio IC50” value is listed as 1.1 in the data set with A2780 [1] and 2.8 with A2780 [5]. Moreover, the outcome in the data set with A2780/CP70 [4] and in the data set on A2780/CP70 [7] was Active. Further, in the data set with A2780 [10], the IC50 came out at 22 µM.

Turning to `CN(CCn1nnc2c(C(N)=O)ncn2c1=O)c1ccc([N+](=O)[O-])cc1`, the “Ratio IC50” value was 1.1 in the data set on A2780 [1] and 2.8 with A2780 [5]. The result in the data set on A2780/CP70 [4] and with A2780/CP70 [7] was Active. Also, the IC50 with A2780 [10] amounted to 22 µM.

As for `NC(=O)c1ncn2c(=O)n(CCNc3ccc(Cl)cc3)nnc12`, the “Ratio IC50” value with A2780 [1] worked out at 1.1; in the data set on A2780 [5], 2.8; in the data set on HCT-116 [12], 1.4. Also, the IC50 is over 100 µM in the data set with A2058 [2]; 77 µM in the data set with SNB-19 [3]; over 100 µM in the data set with SNB-19 [8]; 13.2 µM in the data set with HCT-116 [9]; 22 µM with A2780 [10]; 9.5 µM with HCT-116 [11]. The outcome in the data set on A2780/CP70 [4] and in the data set on A2780/CP70 [7] was Active.

Turning to `Cc1ccc(N(C)CCn2nnc3c(C(N)=O)ncn3c2=O)cc1`, the “Ratio IC50” value in the data set with A2780 [1] was 1.1; with A2780 [5] it was 2.8. The outcome in the data set on A2780/CP70 [4] and in the data set on A2780/CP70 [7] was Active. Moreover, in the data set with A2780 [10], the IC50 came to 22 µM.

With `CN(CCn1nnc2c(C(N)=O)ncn2c1=O)c1ccccc1`, the “Ratio IC50” value with A2780 [1] is 1.1; with A2780 [5], 2.8. Besides, the result in the data set with A2780/CP70 [4] and with A2780/CP70 [7] was Active. Besides, in the data set with A2780 [10], the IC50 turned out to be 22 µM.

Consider `NC(=O)c1ncn2c(=O)n(CCN(CCn3nnc4c(C(N)=O)ncn4c3=O)c3ccccc3)nnc12`, for which the “Ratio IC50” value was determined as 0.5 in the data set with A2780 [1], 5 in the data set with A2780 [5] and 1.1 with HCT-116 [12]. For the same compound, the result in the data set with A2780/CP70 [4] and with A2780/CP70 [7] was Active. Also, the IC50 turned out to be 5.5 µM in the data set with HCT-116 [9], 1 µM in the data set with A2780 [10] and 4.8 µM in the data set with HCT-116 [11].

As to `NC(=O)c1ncn2c(=O)n(CCN(CCn3nnc4c(C(N)=O)ncn4c3=O)c3ccc(Cl)cc3)nnc12`, the entries for the “Ratio IC50” value in the data set with A2780 [1] and with A2780 [5] were 0.5 and 5, respectively. Further, the result in the data set on A2780/CP70 [4] and with A2780/CP70 [7] was Active. Moreover, the IC50 in the data set on A2780 [10] came to 1 µM.
